Calls of active or inactive are those of the source. The calls are words filed in the database; no cut-off is given here.
How the values were obtained:
[1] = biological target: Acidic leucine-rich nuclear phosphoprotein 32 family member B (Homo sapiens) (UniProt Q92688); experiment: Binding affinity to ANP32B in human NCI-H358 cells at 1 uM by mass spectrometry based pull down assay; format: cell-based
[2] = biological target: Glycogen synthase kinase-3 alpha (Homo sapiens) (UniProt P49840); experiment: Binding affinity to GSK3A in human NCI-H23 cells at 1 uM by mass spectrometry based pull down assay; format: cell-based
[3] = biological target: Multifunctional methyltransferase subunit TRM112-like protein (Homo sapiens) (UniProt Q9UI30); experiment: Binding affinity to TRMT112 in human NCI-H23 cells at 1 uM by mass spectrometry based pull down assay; format: cell-based
Sequence of Multifunctional methyltransferase subunit TRM112-like protein (Homo sapiens) (Q9UI30 whole entry): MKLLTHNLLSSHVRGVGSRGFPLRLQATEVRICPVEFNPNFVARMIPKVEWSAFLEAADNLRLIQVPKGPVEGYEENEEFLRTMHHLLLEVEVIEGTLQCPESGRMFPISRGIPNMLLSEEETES

[4] = biological target: Bifunctional glutamate/proline--tRNA ligase (Homo sapiens) (UniProt P07814); experiment: Binding affinity to EPRS in human NCI-H23 cells at 1 uM by mass spectrometry based pull down assay; format: cell-based
Sequence of Bifunctional glutamate/proline--tRNA ligase (Homo sapiens) (P07814 whole entry): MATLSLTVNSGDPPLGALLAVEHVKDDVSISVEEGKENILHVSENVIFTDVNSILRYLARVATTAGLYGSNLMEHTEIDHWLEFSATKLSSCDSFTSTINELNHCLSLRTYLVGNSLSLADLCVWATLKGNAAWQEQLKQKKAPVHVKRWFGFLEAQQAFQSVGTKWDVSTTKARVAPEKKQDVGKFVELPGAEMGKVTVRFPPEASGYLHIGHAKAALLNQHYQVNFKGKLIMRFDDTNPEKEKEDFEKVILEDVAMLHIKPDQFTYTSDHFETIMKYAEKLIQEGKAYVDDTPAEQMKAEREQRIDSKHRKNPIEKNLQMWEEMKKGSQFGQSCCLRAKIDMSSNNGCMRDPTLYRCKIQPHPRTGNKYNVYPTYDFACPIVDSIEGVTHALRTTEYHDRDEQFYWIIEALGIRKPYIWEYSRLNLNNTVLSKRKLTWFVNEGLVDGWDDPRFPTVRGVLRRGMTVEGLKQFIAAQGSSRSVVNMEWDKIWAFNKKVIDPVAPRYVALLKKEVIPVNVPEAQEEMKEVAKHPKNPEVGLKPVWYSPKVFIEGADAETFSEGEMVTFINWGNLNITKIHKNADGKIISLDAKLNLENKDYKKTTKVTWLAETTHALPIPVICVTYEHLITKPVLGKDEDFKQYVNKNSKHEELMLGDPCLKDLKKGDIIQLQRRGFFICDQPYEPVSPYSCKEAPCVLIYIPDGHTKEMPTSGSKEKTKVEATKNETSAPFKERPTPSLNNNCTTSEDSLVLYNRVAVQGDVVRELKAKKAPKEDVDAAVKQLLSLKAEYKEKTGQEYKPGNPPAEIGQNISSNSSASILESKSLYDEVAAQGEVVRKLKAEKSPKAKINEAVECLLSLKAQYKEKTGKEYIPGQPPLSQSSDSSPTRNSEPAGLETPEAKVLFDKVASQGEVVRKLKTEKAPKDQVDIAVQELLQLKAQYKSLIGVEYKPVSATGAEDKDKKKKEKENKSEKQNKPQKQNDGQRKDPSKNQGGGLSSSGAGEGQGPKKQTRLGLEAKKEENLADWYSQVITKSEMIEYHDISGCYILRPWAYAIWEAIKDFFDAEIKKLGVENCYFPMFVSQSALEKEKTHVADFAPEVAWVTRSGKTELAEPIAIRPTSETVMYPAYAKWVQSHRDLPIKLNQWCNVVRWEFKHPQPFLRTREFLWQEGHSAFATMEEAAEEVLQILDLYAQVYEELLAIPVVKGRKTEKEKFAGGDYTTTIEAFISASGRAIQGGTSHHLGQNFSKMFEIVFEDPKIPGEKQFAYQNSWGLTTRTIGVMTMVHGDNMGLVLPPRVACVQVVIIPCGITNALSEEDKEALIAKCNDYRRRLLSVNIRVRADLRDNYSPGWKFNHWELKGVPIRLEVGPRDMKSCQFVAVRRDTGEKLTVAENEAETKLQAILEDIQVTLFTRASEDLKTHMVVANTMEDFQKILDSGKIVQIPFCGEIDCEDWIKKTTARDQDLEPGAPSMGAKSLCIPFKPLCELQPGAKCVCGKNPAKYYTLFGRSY

[5] = biological target: T1, Serine/threonine-protein kinase D2 (Homo sapiens) (UniProt Q9BZL6); experiment: Binding affinity to PRKD2 in human NCI-H358 cells at 1 uM by mass spectrometry based pull down assay; format: cell-based
T1 sequence (whole entry): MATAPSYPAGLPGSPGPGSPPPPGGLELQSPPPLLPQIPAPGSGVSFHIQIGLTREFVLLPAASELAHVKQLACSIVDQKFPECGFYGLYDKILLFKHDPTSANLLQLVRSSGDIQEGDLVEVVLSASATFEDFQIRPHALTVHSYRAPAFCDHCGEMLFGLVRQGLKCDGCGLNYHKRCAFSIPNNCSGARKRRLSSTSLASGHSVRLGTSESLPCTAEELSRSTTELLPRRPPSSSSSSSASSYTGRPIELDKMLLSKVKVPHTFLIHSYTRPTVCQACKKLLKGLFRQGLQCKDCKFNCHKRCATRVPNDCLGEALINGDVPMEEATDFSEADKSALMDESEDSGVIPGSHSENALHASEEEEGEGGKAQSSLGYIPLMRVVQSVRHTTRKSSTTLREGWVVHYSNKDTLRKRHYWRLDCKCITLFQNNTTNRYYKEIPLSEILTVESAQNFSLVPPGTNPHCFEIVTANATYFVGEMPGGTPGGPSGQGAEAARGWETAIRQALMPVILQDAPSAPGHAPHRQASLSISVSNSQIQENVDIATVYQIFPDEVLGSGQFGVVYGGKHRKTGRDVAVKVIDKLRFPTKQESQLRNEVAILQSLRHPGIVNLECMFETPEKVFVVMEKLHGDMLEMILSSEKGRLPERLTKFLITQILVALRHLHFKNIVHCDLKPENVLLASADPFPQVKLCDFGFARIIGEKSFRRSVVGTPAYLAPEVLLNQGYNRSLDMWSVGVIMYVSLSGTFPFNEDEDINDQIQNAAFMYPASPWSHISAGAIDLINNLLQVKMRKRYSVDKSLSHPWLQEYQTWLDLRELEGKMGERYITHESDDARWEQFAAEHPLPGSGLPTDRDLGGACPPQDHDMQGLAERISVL

Gelsolin (Homo sapiens) = Gelsolin (Homo sapiens) (UniProt P06396); experiment: Binding affinity to GSN in human NCI-H358 cells at 1 uM by mass spectrometry based pull down assay; format: cell-based
Sequence of Gelsolin (Homo sapiens) (P06396 whole entry): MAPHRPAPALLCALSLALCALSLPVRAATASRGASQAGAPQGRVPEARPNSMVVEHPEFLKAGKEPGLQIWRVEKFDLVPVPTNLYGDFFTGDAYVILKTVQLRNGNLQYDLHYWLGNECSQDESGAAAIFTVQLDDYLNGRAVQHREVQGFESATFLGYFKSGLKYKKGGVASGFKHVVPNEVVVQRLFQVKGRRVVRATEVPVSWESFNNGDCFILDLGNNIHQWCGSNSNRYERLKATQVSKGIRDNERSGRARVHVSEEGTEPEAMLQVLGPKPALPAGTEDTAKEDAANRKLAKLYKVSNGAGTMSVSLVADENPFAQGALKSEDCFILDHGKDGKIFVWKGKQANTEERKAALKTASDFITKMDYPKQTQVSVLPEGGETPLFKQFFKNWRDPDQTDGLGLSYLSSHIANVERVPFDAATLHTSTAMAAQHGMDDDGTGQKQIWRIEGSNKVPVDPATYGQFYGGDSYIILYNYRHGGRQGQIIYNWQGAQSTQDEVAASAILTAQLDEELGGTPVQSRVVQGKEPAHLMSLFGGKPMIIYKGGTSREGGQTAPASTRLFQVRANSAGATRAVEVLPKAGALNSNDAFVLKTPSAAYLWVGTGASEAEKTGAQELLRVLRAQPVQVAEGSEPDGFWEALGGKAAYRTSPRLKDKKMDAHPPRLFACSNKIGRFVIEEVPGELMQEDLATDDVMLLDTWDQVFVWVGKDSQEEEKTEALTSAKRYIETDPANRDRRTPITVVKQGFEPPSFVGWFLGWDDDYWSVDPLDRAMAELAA

[6] = biological target: 80S Ribosome (Homo sapiens) (UniProt P08865+P42677+P62753+P15880+P23396+P61247+P62701+P22090+P46782+P62081+P62241+P46781+P46783+P62280+P25398+P62277+P62263+P62841+P62244+P62249+P08708+P62269+P39019+P60866+P63220+P62266+P62847+P62851+P62854+P62979+P62857+P62273+P62861+P39023+P36578+P46777+Q02878+P18124+P62424+P62917+P32969+P27635+P62906+P62913+P30050+P26373+P40429+P50914+P61313+P18621+Q07020+Q02543+P84098+P46778+P35268+P62829+P62750+P83731+P61254+P61353+P46776+P46779+P47914+P62888+P62899+P62910+P49207+P42766+P18077+Q9Y3U8+P83881+P61927+P61513+P63173+P62891+P62945+P05388+P05386); experiment: Binding affinity to RPL17 in human NCI-H358 cells at 1 uM by mass spectrometry based pull down assay; format: cell-based
[7] = biological target: Ribosomal protein S6 kinase alpha-4 (Homo sapiens) (UniProt O75676); experiment: Binding affinity to RPS6KA4 in human NCI-H358 cells at 1 uM by mass spectrometry based pull down assay; format: cell-based
Sequence of Ribosomal protein S6 kinase alpha-4 (Homo sapiens) (O75676 whole entry, looked up): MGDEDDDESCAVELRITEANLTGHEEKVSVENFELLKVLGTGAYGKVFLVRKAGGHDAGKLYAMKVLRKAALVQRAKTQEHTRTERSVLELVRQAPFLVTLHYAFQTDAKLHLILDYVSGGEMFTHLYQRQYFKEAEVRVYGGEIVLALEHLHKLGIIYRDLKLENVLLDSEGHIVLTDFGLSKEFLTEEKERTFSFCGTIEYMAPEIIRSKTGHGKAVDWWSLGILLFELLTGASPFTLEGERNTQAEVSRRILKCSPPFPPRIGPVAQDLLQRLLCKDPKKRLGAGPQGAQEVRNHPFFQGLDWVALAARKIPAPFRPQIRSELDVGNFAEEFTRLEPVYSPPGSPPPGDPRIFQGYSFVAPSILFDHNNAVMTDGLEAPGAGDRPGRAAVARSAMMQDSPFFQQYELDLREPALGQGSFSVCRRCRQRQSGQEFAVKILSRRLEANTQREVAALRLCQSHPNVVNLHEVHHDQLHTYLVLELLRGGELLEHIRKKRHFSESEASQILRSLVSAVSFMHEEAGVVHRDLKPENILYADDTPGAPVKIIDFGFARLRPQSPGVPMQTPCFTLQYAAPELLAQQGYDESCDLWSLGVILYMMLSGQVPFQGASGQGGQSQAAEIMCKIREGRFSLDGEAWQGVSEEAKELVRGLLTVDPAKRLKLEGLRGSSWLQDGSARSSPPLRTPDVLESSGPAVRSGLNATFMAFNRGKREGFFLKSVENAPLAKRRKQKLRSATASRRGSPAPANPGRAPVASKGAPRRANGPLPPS

[8] = biological target: Catenin alpha-1 (Homo sapiens) (UniProt P35221); experiment: Binding affinity to CTNNA1 in human NCI-H358 cells at 1 uM by mass spectrometry based pull down assay; format: cell-based
[9] = biological target: Protein NipSnap homolog 1 (Homo sapiens) (UniProt Q9BPW8); experiment: Binding affinity to NIPSNAP1 in human NCI-H23 cells at 1 uM by mass spectrometry based pull down assay; format: cell-based
Sequence of Protein NipSnap homolog 1 (Homo sapiens) (Q9BPW8 whole entry): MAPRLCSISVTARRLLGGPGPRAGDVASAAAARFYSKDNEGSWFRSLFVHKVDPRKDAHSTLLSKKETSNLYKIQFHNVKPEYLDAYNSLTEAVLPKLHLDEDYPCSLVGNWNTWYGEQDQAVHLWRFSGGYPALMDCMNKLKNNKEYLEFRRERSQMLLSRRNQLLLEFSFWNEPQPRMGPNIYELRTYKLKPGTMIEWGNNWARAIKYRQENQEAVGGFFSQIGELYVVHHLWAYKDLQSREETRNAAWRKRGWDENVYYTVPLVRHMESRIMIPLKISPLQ

[10] = biological target: Mitogen-activated protein kinase 3 (Homo sapiens) (UniProt P27361); experiment: Binding affinity to MAPK3 in human NCI-H23 cells at 1 uM by mass spectrometry based pull down assay; format: cell-based
Sequence of Mitogen-activated protein kinase 3 (Homo sapiens) (P27361 whole entry): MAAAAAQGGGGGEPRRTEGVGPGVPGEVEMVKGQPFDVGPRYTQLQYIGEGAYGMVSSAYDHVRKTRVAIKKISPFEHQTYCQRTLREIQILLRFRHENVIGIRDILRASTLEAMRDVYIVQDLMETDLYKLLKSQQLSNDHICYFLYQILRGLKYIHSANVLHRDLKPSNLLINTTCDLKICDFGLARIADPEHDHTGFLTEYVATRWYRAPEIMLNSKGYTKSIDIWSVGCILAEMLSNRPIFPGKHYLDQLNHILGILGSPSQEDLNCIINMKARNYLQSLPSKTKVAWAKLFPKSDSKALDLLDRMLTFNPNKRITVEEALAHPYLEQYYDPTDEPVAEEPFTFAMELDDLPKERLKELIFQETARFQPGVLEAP

[11] = biological target: Opioid growth factor receptor (Homo sapiens) (UniProt Q9NZT2); experiment: Binding affinity to OGFR in human NCI-H23 cells at 1 uM by mass spectrometry based pull down assay; format: cell-based
[12] = biological target: Proto-oncogene tyrosine-protein kinase Src (Homo sapiens) (UniProt P12931); experiment: Binding affinity to SRC in human NCI-H23 cells at 1 uM by mass spectrometry based pull down assay; format: cell-based
[13] = biological target: DnaJ homolog subfamily B member 6 (Homo sapiens) (UniProt O75190); experiment: Binding affinity to DNAJB6 in human NCI-H23 cells at 1 uM by mass spectrometry based pull down assay; format: cell-based
[14] = biological target: UV radiation resistance-associated gene protein (Homo sapiens) (UniProt Q9P2Y5); experiment: Binding affinity to UVRAG in human NCI-H23 cells at 1 uM by mass spectrometry based pull down assay; format: cell-based
Sequence of UV radiation resistance-associated gene protein (Homo sapiens) (Q9P2Y5 whole entry): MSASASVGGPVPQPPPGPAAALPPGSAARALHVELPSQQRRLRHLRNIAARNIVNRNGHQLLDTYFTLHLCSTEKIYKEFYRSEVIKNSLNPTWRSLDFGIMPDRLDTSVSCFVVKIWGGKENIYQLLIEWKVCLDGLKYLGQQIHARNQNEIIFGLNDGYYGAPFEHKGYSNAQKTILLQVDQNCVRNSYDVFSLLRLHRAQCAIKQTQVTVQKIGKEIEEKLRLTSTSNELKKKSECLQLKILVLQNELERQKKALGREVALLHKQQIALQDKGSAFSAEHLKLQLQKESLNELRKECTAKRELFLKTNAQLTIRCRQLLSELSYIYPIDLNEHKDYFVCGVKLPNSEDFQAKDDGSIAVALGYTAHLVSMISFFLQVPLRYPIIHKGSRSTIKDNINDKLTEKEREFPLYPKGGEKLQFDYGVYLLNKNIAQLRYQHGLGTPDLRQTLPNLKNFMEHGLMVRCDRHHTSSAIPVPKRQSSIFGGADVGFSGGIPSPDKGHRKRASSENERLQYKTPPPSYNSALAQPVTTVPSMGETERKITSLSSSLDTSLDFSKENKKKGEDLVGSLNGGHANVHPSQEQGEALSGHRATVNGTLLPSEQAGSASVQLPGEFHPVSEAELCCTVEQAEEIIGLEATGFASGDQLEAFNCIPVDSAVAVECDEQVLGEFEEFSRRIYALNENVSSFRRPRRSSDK

[15] = biological target: Heterogeneous nuclear ribonucleoprotein Q (Homo sapiens) (UniProt O60506); experiment: Binding affinity to SYNCRIP in human NCI-H358 cells at 1 uM by mass spectrometry based pull down assay; format: cell-based
[16] = biological target: T-complex protein 1 subunit epsilon (Homo sapiens) (UniProt P48643); experiment: Binding affinity to CCT5 in human NCI-H23 cells at 1 uM by mass spectrometry based pull down assay; format: cell-based
[17] = biological target: T1, Serine/threonine-protein kinase D2 (Homo sapiens); experiment: Inhibition of human PRKD2 (519 to 838 residues) expressed in bacterial expression system assessed as enzyme activity at 1 uM by KINOMEScan assay relative to control; set-up: scale not given: the % may be the effect or the level left
Outline: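 In vitro ATP-site competition binding assay across a panel of 456 kinases, with compound tested at 1 and 10 μM.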

[18] = biological target: MAP/microtubule affinity-regulating kinase 3 (Homo sapiens) (UniProt P27448); experiment: Inhibition of MARK3 in human SKCO1 cells at 1 uM after 4 hrs using biotin labeled EVAIKIIDKTQLNPTSLQK probe by mass-spectrometric analysis relative to control; format: cell-based

Sequence of Acidic leucine-rich nuclear phosphoprotein 32 family member B (Homo sapiens) (Q92688 whole entry): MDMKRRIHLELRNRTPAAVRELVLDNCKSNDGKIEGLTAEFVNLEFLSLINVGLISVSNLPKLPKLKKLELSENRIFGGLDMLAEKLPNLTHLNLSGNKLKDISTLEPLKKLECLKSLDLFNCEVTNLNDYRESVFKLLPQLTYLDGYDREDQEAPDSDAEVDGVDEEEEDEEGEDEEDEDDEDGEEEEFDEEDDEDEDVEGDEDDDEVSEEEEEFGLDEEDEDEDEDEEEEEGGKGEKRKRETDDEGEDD

Which results are given for C=CC(=O)Nc1ccccc1Nc1nc(Nc2ccc(N3CCN(CCOCCOCCOCCNC(=O)CCCC[C@@H]4SC[C@@H]5NC(=O)N[C@@H]54)CC3)cc2)ncc1Cl?
Activity [1]: Active; Activity [2]: Active; Activity [3]: Active; Activity [4]: Active; Activity [5]: Active; Activity (Gelsolin (Homo sapiens)): Active; Activity [6]: Active; Activity [7]: Active; Activity [8]: Active; Activity [9]: Active; Activity [10]: Active; Activity [11]: Active; Activity [12]: Active; Activity [13]: Active; Activity [14]: Active; Activity [15]: Active; Activity [16]: Active

With COc1cc(O)c2c(c1)/C=C/C[C@H](O)[C@H](O)C(=O)/C=C\C[C@H](C)OC2=O as the molecule, how does the Activity [17] read?
The Activity was 72%.

Which inhibition [18] does the source give for C=CC(=O)Nc1ccccc1Nc1nc(Nc2ccc(N3CCN(C)CC3)cc2)ncc1Cl here?
The inhibition was 8.6%.
